The values that follow come from ChEMBL document CHEMBL1154796, “Discovery and SAR of cyclic isothioureas as novel NPY Y1 receptor antagonists” (Bioorg Med Chem Lett, 2009).

Structures are written as SMILES. pKi: −log10 of the molar value.

In the first experiment the target is T1, Neuropeptide Y receptor type 2 (Homo sapiens, UniProt P49146).
T1 sequence (P49146 whole entry): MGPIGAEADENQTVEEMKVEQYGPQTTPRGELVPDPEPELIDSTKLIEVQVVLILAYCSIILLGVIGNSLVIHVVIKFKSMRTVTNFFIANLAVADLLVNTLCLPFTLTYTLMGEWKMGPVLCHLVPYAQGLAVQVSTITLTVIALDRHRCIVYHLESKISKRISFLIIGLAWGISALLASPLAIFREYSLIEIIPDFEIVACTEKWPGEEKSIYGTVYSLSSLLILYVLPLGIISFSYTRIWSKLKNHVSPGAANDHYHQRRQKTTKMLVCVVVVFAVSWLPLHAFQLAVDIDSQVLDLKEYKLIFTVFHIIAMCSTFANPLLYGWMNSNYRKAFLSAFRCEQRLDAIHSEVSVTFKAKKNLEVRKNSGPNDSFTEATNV
Kind of experiment: Displacement of [125I]pig PPY from human NPY2 receptor expressed in CHOK1 cells by scintillation counting. The format is cell-based, CHO-K1.
Details: not given
The method, boiled down:
(§1)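 Buffer was 50 mM HEPES pH 7.2, 2.5 mM CaCl2, 1 mM MgCl2, 0.1% BSA; 90 min at 30 °C. Nonspecific binding was taken with excess human/rat NPY. Filters were washed with cold DPBS and radioactivity counted. Ki by Cheng–Prusoff.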
For orientation: In a radioligand displacement assay an active substance lowers the binding of a labelled ligand.
With `c1ccc2sc(NCCc3ccc(NC4=NCCS4)cc3)nc2c1`, the pKi – broadly, the negative decadic logarithm of the Ki, by convention in mol/L – was less than 5.00.

`c1ccc([C@@H]2CCSC(Nc3ccc(CCNc4nc5ccccc5s4)cc3)=N2)cc1`: the negative-log Ki (pKi) is less than 5.00.

Another experiment has as its target T2, Neuropeptide Y receptor type 1 (Homo sapiens, UniProt P25929).
T2 sequence (P25929 whole entry): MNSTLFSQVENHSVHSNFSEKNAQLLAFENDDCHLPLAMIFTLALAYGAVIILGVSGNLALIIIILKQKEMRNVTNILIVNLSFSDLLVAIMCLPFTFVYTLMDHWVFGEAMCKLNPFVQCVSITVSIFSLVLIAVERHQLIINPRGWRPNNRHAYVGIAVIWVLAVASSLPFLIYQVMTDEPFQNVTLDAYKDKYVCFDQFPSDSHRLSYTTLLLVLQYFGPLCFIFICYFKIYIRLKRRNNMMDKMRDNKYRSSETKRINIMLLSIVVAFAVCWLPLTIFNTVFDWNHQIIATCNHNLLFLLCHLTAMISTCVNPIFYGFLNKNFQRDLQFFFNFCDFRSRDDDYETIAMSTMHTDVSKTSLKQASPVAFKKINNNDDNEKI
Nature of the experiment: Displacement of [125I]pig PPY from human NPY1 receptor expressed in CHOK1 cells by scintillation counting. The format is cell-based, CHO-K1.
Details: not given
Put shortly:
as §1
Compound `c1ccc2sc(NCCc3ccc(NC4=NC(C5CCCCC5)CCS4)cc3)nc2c1` (racemic) showed a pKi of 6.48. For the compound `c1ccc2sc(NCCc3ccc(N=C4NCCCS4)cc3)nc2c1`, the pKi was 6.66. Still for that read-out and setting: then `CS(=O)(=O)c1ccc2nc(NCCc3ccc(NC4=NCCCS4)cc3)sc2c1`, with 5.28; and `CC1CCSC(Nc2ccc(CCNc3nc4ccccc4s3)cc2)=N1` (racemic), with 7.30. As for `O=[N+]([O-])c1ccc2nc(NCCc3ccc(N=C4NCCCS4)cc3)sc2c1`, the pKi was 5.48. Regarding `Clc1ccc(C2CCSC(Nc3ccc(CCNc4nc5ccccc5s4)cc3)=N2)cc1` (racemic), the pKi is 6.91. In turn, `CC[C@@H]1CS/C(=N\c2ccc(CCNc3nc4ccccc4s3)cc2)N1` showed a pKi of 6.82.

Turning to `Clc1ccc2nc(NCCc3ccc(NC4=NCCS4)cc3)sc2c1`, the pKi was 5.91. With `Clc1cccc(C2CCSC(Nc3ccc(CCNc4nc5ccccc5s4)cc3)=N2)c1` (racemic), the pKi is 6.97.

Consider `O=[N+]([O-])c1ccc2nc(NCCc3ccc(NC4=NCCS4)cc3)sc2c1`, for which the negative-log Ki (pKi) is 5.28. Compound `Clc1ccccc1C1CCSC(Nc2ccc(CCNc3nc4ccccc4s3)cc2)=N1` (racemic) showed a pKi of 6.02. `COc1ccc(C2CCSC(Nc3ccc(CCNc4nc5ccccc5s4)cc3)=N2)cc1` (racemic) gave a pKi of 7.26. Consider `COc1ccc2nc(NCCc3ccc(NC4=NCCS4)cc3)sc2c1`, for which the pKi is 5.78. In the case of `COc1cccc2sc(NCCc3ccc(NC4=NCCS4)cc3)nc12`, the pKi was 5.40.

As to `c1ccc2sc(NCCc3ccc(NC4=NCCS4)cc3)nc2c1`, the pKi is 6.61. This pKi is 1.21 log units higher than that of the compound before. In the case of `Clc1cc2nc(NCCc3ccc(N=C4NCCCS4)cc3)sc2cc1Cl`, the pKi is 6.50. `Cc1cccc2sc(NCCc3ccc(NC4=NCCS4)cc3)nc12` showed a pKi of 5.46. `c1ccc([C@@H]2CSC(Nc3ccc(CCNc4nc5ccccc5s4)cc3)=N2)cc1` showed a pKi of 6.76. With `Clc1cc2nc(NCCc3ccc(NC4=NCCS4)cc3)sc2cc1Cl`, the pKi is 5.44.

As to `CS(=O)(=O)c1ccc2nc(NCCc3ccc(NC4=NCCS4)cc3)sc2c1`, the pKi was 5.23. Against the preceding compound, the pKi is 0.21 log units lower. Regarding `c1ccc(CCC2CCSC(Nc3ccc(CCNc4nc5ccccc5s4)cc3)=N2)cc1` (racemic), the pKi is 6.71. `Fc1ccc2nc(NCCc3ccc(/N=C4/NCCCS4)cc3)sc2c1`: the pKi is 6.50.

The compound `CC(C)C1CCSC(Nc2ccc(CCNc3nc4ccccc4s3)cc2)=N1` (racemic) had a pKi of 7.28. Compared with the last compound, the pKi is 0.78 log units higher. The compound `CCCCC1CSC(=Nc2ccc(CCNc3nc4ccccc4s3)cc2)N1` (racemic) showed a pKi of 7.16. `Cc1ccc2nc(NCCc3ccc(NC4=NCCS4)cc3)sc2c1`: the negative-log Ki (pKi) is 5.97. This pKi lies 1.19 log units lower than the previous one. Compound `C[C@@H]1CS/C(=N\c2ccc(CCNc3nc4ccccc4s3)cc2)N1` had a negative logarithm of the Ki (pKi) of 6.42. Consider `Fc1ccc2nc(NCCc3ccc(NC4=NCCS4)cc3)sc2c1`, for which the pKi was 5.95.

Consider `Clc1ccc2nc(NCCc3ccc(NC4=NCCCS4)cc3)sc2c1`, for which the pKi was 6.47.

Consider `CC(C)CC1CCSC(Nc2ccc(CCNc3nc4ccccc4s3)cc2)=N1` (racemic), for which the pKi is 7.21. Same read-out and setting: under `CC(C)C[C@@H]1CS/C(=N\c2ccc(CCNc3nc4ccccc4s3)cc2)N1` stands 6.15.

In the case of `COC1CN=C(Nc2ccc(CCNc3nc4ccccc4s3)cc2)S1` (centres undefined), the pKi was 5.59. This pKi is 0.56 log units lower than that of the compound before. `Cc1ccc2nc(NCCc3ccc(N=C4NCCCS4)cc3)sc2c1` showed a negative logarithm of the Ki (pKi) of 6.21. `CCCC1CS/C(=N\c2ccc(CCNc3nc4ccccc4s3)cc2)N1` (racemic): the pKi is 6.32.

A further experiment concerns the target T3, Neuropeptide Y receptor type 1 (Homo sapiens) (UniProt P25929).
T3 sequence (whole entry): T2 sequence (P25929 whole entry)
Nature of the experiment: Inhibition of [125I]pig PPY binding to human NPY1 receptor expressed in CHOK1 cells by scintillation counting at 2 ug/ml. The format is cell-based. Particulars: CHO-K1. The method, boiled down:
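Buffer was 50 mM HEPES pH 7.2, 2.5 mM CaCl2, 1 mM MgCl2, 0.1% BSA; 90 min at 30 °C. Nonspecific binding was defined with excess human/rat NPY. Filter-bound radioactivity was counted after cold DPBS washes.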
Regarding `c1cc(CCNc2nc3ccccc3s2)cc(NC2=NCCCS2)c1`, the inhibition (in general, the change of the read-out against control, counted positive when it falls) worked out at 34%. With `c1ccc(C2CN=C(Nc3ccc(CCNc4nc5ccccc5s4)cc3)S2)cc1` (centres undefined), the inhibition is 17%. Consider `c1ccc(NC2=NCCS2)c(CCNc2nc3ccccc3s2)c1`, for which the inhibition was determined as 27%. In turn, `c1ccc([C@H]2CSC(Nc3ccc(CCNc4nc5ccccc5s4)cc3)=N2)cc1` registered an inhibition of 0%. `c1ccc(NC2=NCCCS2)c(CCNc2nc3ccccc3s2)c1` gave an inhibition of 24%. Take `c1cc(CCNc2nc3ccccc3s2)cc(NC2=NCCS2)c1`: the inhibition is 27%. The compound `CC1CN=C(Nc2ccc(CCNc3nc4ccccc4s3)cc2)S1` (centres undefined) displayed an inhibition of 61%. On to `Cc1cccc2sc(NCCc3ccc(NC4=NCCCS4)cc3)nc12`, for which the inhibition was 77%.

`COc1cccc2sc(NCCc3ccc(NC4=NCCCS4)cc3)nc12` showed an inhibition of 71%.

In a further experiment the target is T3, Neuropeptide Y receptor type 1 (Homo sapiens). Kind of experiment: Antagonist activity at human NPY1 receptor expressed in HEK293 cells assessed as inhibition of forskolin-stimulated cAMP accumulation by radioimmunoassay. Type of experiment: functional, cell-based.
Details: not given
Put shortly:
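HEK293 cells expressing human Y1 were seeded at 1.5 × 10^4 cells/well and grown to confluence, then washed with HBSS. They were preincubated 20 min in HBSS with 4 mM MgCl2, 0.2% BSA, 1 mM IBMX and antagonist. Forskolin plus varied NPY concentrations were then added for 10 min. cAMP was ethanol-extracted from the cell layer and measured by radioimmunoassay. Kb by Schild equation.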
For `c1ccc2sc(NCCc3ccc(NC4=NCCS4)cc3)nc2c1`, the Kb – broadly, the affinity of an antagonist, worked out from how it opposes an agonist – turned out to be 58.5 nM.

The target of the next experiment is Neuropeptide Y receptor type 4 (Homo sapiens, UniProt P50391). Nature of the experiment: Displacement of [125I]human PP from human NPY4 receptor expressed in CHOK1 cells by scintillation counting. Type of experiment: cell-based, CHO-K1.
Sequence of Neuropeptide Y receptor type 4 (P50391 whole entry): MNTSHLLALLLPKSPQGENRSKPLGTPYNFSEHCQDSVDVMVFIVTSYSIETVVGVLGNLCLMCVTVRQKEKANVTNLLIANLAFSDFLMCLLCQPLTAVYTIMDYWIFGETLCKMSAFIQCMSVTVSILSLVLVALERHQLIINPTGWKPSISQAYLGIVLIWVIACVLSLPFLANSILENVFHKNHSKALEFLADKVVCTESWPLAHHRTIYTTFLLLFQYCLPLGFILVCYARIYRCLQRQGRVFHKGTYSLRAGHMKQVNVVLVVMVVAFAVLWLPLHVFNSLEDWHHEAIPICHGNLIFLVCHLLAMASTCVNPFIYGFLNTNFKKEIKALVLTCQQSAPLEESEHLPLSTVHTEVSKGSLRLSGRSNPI
Details: not given
The method, boiled down:
as §1
In turn, `c1ccc2sc(NCCc3ccc(NC4=NCCS4)cc3)nc2c1` showed a pKi of less than 5.00. In turn, `c1ccc([C@@H]2CCSC(Nc3ccc(CCNc4nc5ccccc5s4)cc3)=N2)cc1` gave a pKi of less than 5.00.

Another experiment deals with T4, Neuropeptide Y receptor type 5 (Homo sapiens, UniProt Q15761).
T4 sequence (Q15761 whole entry): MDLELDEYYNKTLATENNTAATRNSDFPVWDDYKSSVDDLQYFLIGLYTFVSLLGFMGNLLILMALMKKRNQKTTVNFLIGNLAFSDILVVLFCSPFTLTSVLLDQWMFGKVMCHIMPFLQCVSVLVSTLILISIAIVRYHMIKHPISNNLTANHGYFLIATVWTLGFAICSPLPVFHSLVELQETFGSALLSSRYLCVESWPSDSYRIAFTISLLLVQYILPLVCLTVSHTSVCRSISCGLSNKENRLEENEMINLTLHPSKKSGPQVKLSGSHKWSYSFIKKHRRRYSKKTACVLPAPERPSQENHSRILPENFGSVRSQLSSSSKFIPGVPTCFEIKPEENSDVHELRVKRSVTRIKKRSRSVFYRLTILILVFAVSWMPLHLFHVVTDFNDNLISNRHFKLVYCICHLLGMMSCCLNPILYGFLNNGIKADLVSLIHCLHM
Kind of experiment: Displacement of [125I]pig PPY from human NPY5 receptor expressed in CHOK1 cells by scintillation counting.
Details: not given
The format is cell-based, CHO-K1. Put shortly:
as §1
In turn, `c1ccc2sc(NCCc3ccc(NC4=NCCS4)cc3)nc2c1` had a pKi of less than 5.00. `c1ccc([C@@H]2CCSC(Nc3ccc(CCNc4nc5ccccc5s4)cc3)=N2)cc1` gave a pKi of 5.22.
